The values that follow come from ChEMBL document CHEMBL1143171, “Structure-activity studies on 1,3-dioxane-2-carboxylic acid derivatives, a novel class of subtype-selective peroxisome proliferator-activated receptor alpha (PPARalpha) agonists” (Bioorg Med Chem, 2008).

For test [1], the target named is T1, Peroxisome proliferator-activated receptor alpha (Homo sapiens, UniProt Q07869).
T1 sequence (Q07869 whole entry): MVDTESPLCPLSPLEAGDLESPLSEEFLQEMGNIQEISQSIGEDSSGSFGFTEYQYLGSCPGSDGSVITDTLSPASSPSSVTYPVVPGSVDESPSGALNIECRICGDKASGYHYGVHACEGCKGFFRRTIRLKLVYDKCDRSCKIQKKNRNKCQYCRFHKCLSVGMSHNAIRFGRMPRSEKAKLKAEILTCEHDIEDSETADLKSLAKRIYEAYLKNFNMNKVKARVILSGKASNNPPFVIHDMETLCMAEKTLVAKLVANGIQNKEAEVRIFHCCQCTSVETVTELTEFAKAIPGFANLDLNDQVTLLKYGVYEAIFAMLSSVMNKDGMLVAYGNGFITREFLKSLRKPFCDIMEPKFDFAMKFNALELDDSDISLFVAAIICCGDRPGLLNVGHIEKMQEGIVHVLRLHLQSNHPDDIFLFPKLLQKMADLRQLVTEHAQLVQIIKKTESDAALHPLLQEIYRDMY
As to the kind of experiment: Agonist activity at human PPARalpha expressed in CV1 cells by transactivation assay. Format: functional, cell-based, CV-1.

Test [2] deals with T2, Peroxisome proliferator-activated receptor delta (Homo sapiens, UniProt Q03181).
T2 sequence (Q03181 whole entry): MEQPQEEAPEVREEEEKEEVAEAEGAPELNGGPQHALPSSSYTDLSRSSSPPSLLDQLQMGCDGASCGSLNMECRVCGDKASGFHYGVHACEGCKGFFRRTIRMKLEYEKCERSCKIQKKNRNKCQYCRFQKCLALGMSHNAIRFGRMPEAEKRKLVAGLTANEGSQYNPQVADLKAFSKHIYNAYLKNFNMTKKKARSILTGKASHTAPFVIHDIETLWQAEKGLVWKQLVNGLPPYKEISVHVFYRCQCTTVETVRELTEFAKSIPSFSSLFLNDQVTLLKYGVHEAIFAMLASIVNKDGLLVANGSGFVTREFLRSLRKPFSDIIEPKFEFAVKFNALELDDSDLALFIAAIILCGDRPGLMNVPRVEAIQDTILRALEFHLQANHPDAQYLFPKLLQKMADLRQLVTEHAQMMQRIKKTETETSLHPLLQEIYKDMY
As to the kind of experiment: Agonist activity at human PPARdelta expressed in CV1 cells by transactivation assay. The format is functional, cell-based, CV-1.

For test [3], the system named is Mus musculus. Description: Hypolipidemic effect on diabetic KK-Ay mouse assessed as reduction of plasma triglyceride level at 300 mg/kg/day, po after 4 days. Also noted: scale not given: the % may be the effect or the level left. Format: functional. In outline: (§1)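 Male KK-Ay mice, 10 weeks old and fed chow ad libitum, were dosed orally once daily for 4 days (n = 5) with suspensions in 0.5% methylcellulose. On the day after the last dose, nonfasted tail-vein plasma was assayed enzymatically for TG and glucose. Vena cava plasma taken under pentobarbital had lipoprotein cholesterol measured by HPLC with on-line enzymatic detection. Values are % change of the group mean from vehicle controls.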

The subject of test [4] is Mus musculus. As to the kind of experiment: Hypoglycemic effect on diabetic KK-Ay mouse assessed as reduction of plasma glucose level at 300 mg/kg/day, po after 4 days. The format is functional. Also noted: scale not given: the % may be the effect or the level left. The method in brief:
as §1

Test [5] has as its system Mus musculus. As to the kind of experiment: Hypolipidemic effect on diabetic KK-Ay mouse assessed as reduction of plasma VLDL cholesterol level at 300 mg/kg/day, po after 4 days. Format: functional. Also noted: scale not given: the % may be the effect or the level left. In outline:
as §1

The test system of test [6] is Mus musculus. Description: Hypolipidemic effect on diabetic KK-Ay mouse assessed as increase in plasma HDL cholesterol level at 300 mg/kg/day, po after 4 days. Format: functional. The method in brief:
as §1

The term EC50 denotes the concentration at which the effect is half-maximal. As for `CC(C)(Oc1ccc(C(=O)c2ccc(Cl)cc2)cc1)C(=O)O` [FENOFIBRIC ACID], the EC50 in test [1] and in test [2] was above 100 µM throughout. For the same compound, the Activity is listed as -40% in the test with Mus musculus [3], -25% with Mus musculus [4], -31% with Mus musculus [5] and 17% in the test with Mus musculus [6].
